The results in this text go back to the RNAGym collection of RNA variant scans (doi:10.1038/s41586-018-0170-7).

Sequences and labels used below:
B1: tRNA (parent)
chain: GUUCCGUUGGCGUAAUGGUAACGCGUCUCCCUCCUAAGGAGAAGACUGCGGGUUCGAGUCCCGUACGGAACG

The variants in the series derive from B1. As to the kind of experiment: yeast fitness, log relative to wild type (ln ratio); higher = fitter; tRNA-Arg(CCU), competitive growth, 37 C, 1 M NaCl. The method in brief: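 Two independent transformations put a combinatorial tRNA-Arg(CCU) variant library on a HIS3 centromeric plasmid into BY4742 lacking the chromosomal gene. Pools were grown in SC-HIS at 30 °C for 4 generations, then in SC-HIS 1M NaCl at 37 °C for ~6.5 generations (~26.5 h), with three outputs taken per input. Fitness compares a genotype's generations with the wild type's as a natural log ratio. Those generations are OD-scaled log2 output/input frequencies, inverse-variance weighted across replicates, from 125 bp paired-end Illumina counts.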
For the variant U2G C27U A43C C46U C66U A70U, the “yeast fitness (ln)” value is -0.271.
With G6A A43C C46U C66A A69G A70U, the “yeast fitness (ln)” value is -0.317.
As for G6A C27U A43C C66U A69G A70U C71U, the “yeast fitness (ln)” value was -0.529.
With G1A U2C C27U C46U C66U A69G A70G C71U, the “yeast fitness (ln)” value is -0.174.
On to G1A U2C G6A A43C C66U A69G A70G, for which the “yeast fitness (ln)” value is -0.309.
For the variant G1A C27U A43C C66A A70G, the “yeast fitness (ln)” value was -0.173.
Then U2C C46U C66U A69G A70U C71U, with -0.359; and G1A G6A C27U A43C C46U A69G A70G C71U, with -0.374; and G1A U2C A43C C46U A70U C71U, with -0.0746.
Regarding U2G G6A C27U A43C C46U A70U C71U, the “yeast fitness (ln)” value was -0.176.
In the case of G1A U2C G6U C46U C66A A70U, the “yeast fitness (ln)” value is -0.184.
Then U2C G6U C27U A43C C46U A70U C71U, with -0.182.
On to U2G C27U A43C C66U A69G A70G, for which the “yeast fitness (ln)” value is -0.348.
The same measure for G1A G6A C27U A43C C66U A69G A70U C71U: -0.628; for U2G G6A C46U A69G A70U C71U: -0.272.
Then G1A U2G G6U C27U, with -0.148; and G1A G6A A43C C66U A70U C71U, with -0.405.
Turning to G1A U2C G6U A43C C46U C66A A70G C71U, the “yeast fitness (ln)” value is -0.0283.
Regarding G1A G6A C27U A69G A70U, the “yeast fitness (ln)” value was -0.353.
With U2G G6U C46U C66A A70G C71U, the “yeast fitness (ln)” value is -0.26.
G1A G6U C66U A69G A70U C71U: the “yeast fitness (ln)” value was -0.525.
U2G G6U C27U C66U: the “yeast fitness (ln)” value is -0.233.
With G1A U2G C27U A43C C46U A69G A70U C71U, the “yeast fitness (ln)” value is -0.399.
Then U2G G6U C27U A43C C46U A69G A70U C71U, with -0.418.
Consider G1A U2G A43C C46U C71U, for which the “yeast fitness (ln)” value is -0.115.
The same measure for U2G G6A C27U A43C C46U A69G A70U: -0.159; for G1A U2G C27U A43C C66A A69G A70G: -0.27.
Consider G6U C46U C66A A70G, for which the “yeast fitness (ln)” value was -0.00887.
As to G6U C27U C46U A70G, the “yeast fitness (ln)” value was -0.15.
On to U2G C46U C71U, for which the “yeast fitness (ln)” value was -0.0759.
As for C27U A43C C46U A70U C71U, the “yeast fitness (ln)” value was -0.093.
Regarding G1A U2G G6A C66A A70U C71U, the “yeast fitness (ln)” value is -0.119.
Turning to G1A G6U C46U C66U A69G C71U, the “yeast fitness (ln)” value is -0.814.
Then G6A C27U A43C C66U, with -0.0646; and U2G G6U C27U A43C C66A A70U C71U, with -0.445; and G1A U2C G6U C27U A43C, with -0.181.
With U2G G6A A43C A70U, the “yeast fitness (ln)” value was -0.14.
For G1A A43C C46U A69G A70G C71U, the “yeast fitness (ln)” value was -0.13.
As to U2C G6U C46U C66A A69G A70G, the “yeast fitness (ln)” value came to 0.0157.
G6A C27U A43C C46U A69G A70U C71U: the “yeast fitness (ln)” value was -0.441.
Take U2C G6U C27U A69G A70G C71U: the “yeast fitness (ln)” value is -0.157.
For the variant G1A U2G A43C C66U A69G A70G C71U, the “yeast fitness (ln)” value was -0.457.
On to G1A U2C G6U C27U A43C C46U C66U A69G A70U, for which the “yeast fitness (ln)” value is -0.472.
Consider G1A U2G G6U A43C C46U C66U A69G A70U, for which the “yeast fitness (ln)” value is -0.299.
Then U2G C46U A70G, with -0.0123; and G6U C27U A43C A70U, with -0.309.
Take G6A C27U C46U C66U A70U: the “yeast fitness (ln)” value is -0.0845.
For the variant G6U C66U A69G C71U, the “yeast fitness (ln)” value was -0.374.
Then U2G G6A A43C C46U C66U C71U, with -0.212.
The same measure for U2C G6U C27U C66A A69G A70G C71U: -0.0793.
With G1A C46U C66U A70G, the “yeast fitness (ln)” value is -0.104.
In the case of U2G G6A C27U A43C A70U, the “yeast fitness (ln)” value was -0.119.
Turning to G1A G6U C27U A43C C46U C66U, the “yeast fitness (ln)” value is -0.475.
In the case of G1A U2G G6A C27U A43C C46U C66A A69G C71U, the “yeast fitness (ln)” value is -0.275.
The same measure for G1A C46U C71U: -0.01.
As for C27U A43C C46U C66A A69G A70U, the “yeast fitness (ln)” value was -0.156.
For G1A G6U C27U A69G C71U, the “yeast fitness (ln)” value is -0.371.
Then U2G G6A C27U C66U A69G A70G C71U, with -0.272; and U2G G6U C27U A69G A70U C71U, with -0.515; and U2G G6A C27U C66U A69G, with -0.193.
As for G1A U2G C27U A43C C46U, the “yeast fitness (ln)” value is -0.038.
As for G1A U2C C71U, the “yeast fitness (ln)” value is -0.00448.
Consider G1A U2G G6U C27U A69G A70U C71U, for which the “yeast fitness (ln)” value is -0.404.
For the variant G6U C27U C46U C66A A70G C71U, the “yeast fitness (ln)” value is -0.434.
For the variant G6U C27U C66A A70U, the “yeast fitness (ln)” value was -0.17.
As for U2G C27U C66A A70G, the “yeast fitness (ln)” value is -0.128.
The same measure for U2G C27U C46U C66U A69G A70U C71U: -0.376; for U2C C27U A69G A70U: -0.175; for U2G C27U C46U C66A: -0.0734.
With U2C G6A A43C C46U A70G, the “yeast fitness (ln)” value was -0.0922.
For U2C G6A A43C C46U C66A A70G C71U, the “yeast fitness (ln)” value was -0.108.
On to G1A G6U A43C A69G C71U, for which the “yeast fitness (ln)” value was -0.28.
For the variant U2C G6U C66A A69G A70G, the “yeast fitness (ln)” value was -0.0222.
Turning to G1A U2G G6U C46U C66U A70U C71U, the “yeast fitness (ln)” value was -0.722.
Then U2G G6U A43C C71U, with -0.17; and G1A U2G G6U A69G A70U C71U, with -0.255; and G1A U2C G6A C46U C66U, with -0.16.
With G6U A43C C66U A69G C71U, the “yeast fitness (ln)” value is -0.394.
Take U2G G6U C27U C46U A70G C71U: the “yeast fitness (ln)” value is -0.262.
For the variant U2G G6U C27U A43C C66U A69G A70U, the “yeast fitness (ln)” value was -0.466.
On to G1A U2C A43C C46U C71U, for which the “yeast fitness (ln)” value was -0.0678.
The same measure for U2G G6U C27U A43C C46U C66U A69G A70U: -0.374.
Then G1A G6U A43C C46U A69G C71U, with -0.263; and U2C G6U A43C C66A A70G C71U, with -0.0145.
